Results collected from several papers.
Protocols differ between the studies behind these lines. Converted amounts (≈) assume the structure as drawn.

For `C=CCON(C(=O)c1cc([N+](=O)[O-])cc(C(F)(F)F)c1)C1CC(=O)N1SC` (stereo not drawn), the MIC was 6.25 µM (Mycolicibacterium vaccae; microbial growth).
For `O=C(O)c1cn(C2CC2)c2cc(N3CCNCC3)c(F)cc2c1=O`, the inhibition zone was 21 mm (Mycolicibacterium vaccae; microbial growth; 10670; 1000 µg/mL).
For `OC(Cn1cncn1)(Cn1cncn1)c1ccc(F)cc1F`, the MIC90 was 1 mg/L (≈ 3.27 µM) (Kluyveromyces marxianus; microbial growth, broth dilution; 24 h).
With `O=C(Nc1ccccc1-c1ccc(F)c(F)c1)c1nccnc1C(F)(F)F` the EC50 was 0.12 mg/L (≈ 0.316 µM) (Mycosphaerella arachidis; microbial growth).
`CCCCCCCCCCCC(=O)Oc1c(C)c(O)c(C(=O)/C=C/c2ccccc2)c(OC)c1C` has an MBC of > 5000 mg/L (Pseudomonas aeruginosa; microbial killing, broth dilution; ATCC27853).
`Cc1cc(CCCOc2c(C)cc(-c3noc(C(F)(F)F)n3)cc2C)on1` has an IC50 of 0.05 µM (Enterovirus; cytopathic effect, inhibitor; HeLa).
`CC1(C)S[C@@H]2[C@H](NC(=O)[C@H](N)c3ccccc3)C(=O)N2[C@H]1C(=O)O` has an MIC of 1 mg/L (Limosilactobacillus reuteri; microbial growth, broth dilution; ATCC23272).
`Nc1nc(-c2ccccc2)nc2[nH]nc(Nc3ccc(C(F)(F)F)cc3)c12` has an IC50 of 4.59 µM (Enterovirus; cytopathic effect; HeLa).
`O=C1CC(N(OCc2ccccc2)C(=O)c2cc([N+](=O)[O-])cc(C(F)(F)F)c2)N1` (stereo not drawn) gave an MIC of 6.25 µM (Mycolicibacterium vaccae; microbial growth).
